This passage reports IC50 results from ChEMBL document CHEMBL1140159, “Gedunin, a novel hsp90 inhibitor: semisynthesis of derivatives and preliminary structure-activity relationships” (J Med Chem, 2008).

Some results are limits rather than exact numbers.

The subject of one test is MCF7. The experiment in a line: Antiproliferative activity against human MCF7 cells after 72 hrs. It counts as functional, cell-based. Particulars: MCF7, 72 h. The procedure, abridged:
(§1)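 Cells were grown in a 1:1 Advanced DMEM/F12 mix with nonessential amino acids, 2 mM L-glutamine, penicillin/streptomycin and 10% FBS at 37 °C and 5% CO₂. They were seeded at 2000/well and left to attach overnight, then dosed over a concentration range (1% DMSO final) for 72 h. Viable cells were read by MTS/PMS, normalised to 1% DMSO controls (100%), and IC50 was taken from a nonlinear dose–response fit; three experiments, each in triplicate.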

The next test relates to SK-BR-3. The experiment in a line: Antiproliferative activity against human SKBr3 cells after 72 hrs. Particulars: SK-BR-3, 72 h. It is filed as functional, cell-based. In outline:
as §1

A word on the IC50: it is the point on the concentration scale where inhibition reaches its midpoint. Higher therefore signals weaker potency. In the case of `CCO[C@@H]1C[C@H]2C(C)(C)C(=O)C=C[C@]2(C)[C@H]2CC[C@@]3(C)[C@@H](c4ccoc4)OC(=O)[C@H]4O[C@]43[C@@]21C`, the half-inhibitory concentration (IC50) is 14.8 µM in the test on MCF7 and 12.1 µM with SK-BR-3.

In the case of `CCO/N=C1\C=C[C@]2(C)[C@H]3CC[C@@]4(C)[C@@H](c5ccoc5)OC(=O)[C@H]5O[C@]54[C@]3(C)[C@H](OC(C)=O)C[C@H]2C1(C)C`, the IC50 in the test on MCF7 and with SK-BR-3 was more than 100 µM in each case.

As to `CC(=O)OC1C=C[C@]2(C)[C@H]3CC[C@@]4(C)C(c5ccoc5)OC(=O)[C@H]5O[C@]54[C@]3(C)[C@H](OC(C)=O)C[C@H]2C1(C)C` (single isomer, unassigned), the half-inhibitory concentration (IC50) with MCF7 and in the test on SK-BR-3 was more than 100 µM each time.

Consider `CC1(C)C(=O)C=C[C@]2(C)[C@H]3CC[C@@]4(C)[C@@H](c5ccoc5)OC(=O)[C@H]5O[C@]54[C@]3(C)[C@H](OC(N)=O)C[C@@H]12`, for which the IC50 in the test on MCF7 is 9.79 µM; with SK-BR-3, 7.05 µM.

Turning to `CC(=O)O[C@@H]1C[C@H]2C(C)(C)C(=O)CC[C@]2(C)[C@H]2CC[C@@]3(C)[C@@H](c4ccoc4)OC(=O)[C@H]4O[C@]43[C@@]21C`, the IC50 with MCF7 and in the test with SK-BR-3 was more than 100 µM each time.

With `CC(=O)O[C@@H]1C[C@H]2C(C)(C)C(O)C=C[C@]2(C)[C@H]2CC[C@@]3(C)C(c4ccoc4)OC(=O)[C@H]4O[C@]43[C@@]21C` (single isomer, unassigned), the IC50 in the test on MCF7 stood at 54.3 µM; with SK-BR-3 it was 47.7 µM.

As to `CC(=O)O[C@@H]1C[C@H]2C(C)(C)C(O)CC[C@]2(C)[C@H]2CC[C@@]3(C)[C@@H](c4ccoc4)OC(O)[C@H]4O[C@]43[C@@]21C` (some centres not stated), the 50% inhibitory concentration (IC50) in the test on MCF7 and in the test on SK-BR-3 was more than 100 µM in each case.

Regarding `CC(=O)O[C@@H]1C[C@H]2C(C)(C)/C(=N/O)C=C[C@]2(C)[C@H]2CC[C@@]3(C)[C@@H](c4ccoc4)O/C(=N\O)[C@H]4O[C@]43[C@@]21C`, the IC50 in the test on MCF7 was determined as 33.2 µM; with SK-BR-3, 26.5 µM.

For the compound `CC1(C)C(=O)[C@H]2O[C@H]2[C@]2(C)[C@H]3CC[C@@]4(C)C(c5ccoc5)OC(=O)[C@H]5O[C@]54[C@]3(C)[C@H](O)C[C@@H]12` (single isomer, unassigned), the IC50 in the test on MCF7 and in the test on SK-BR-3 was more than 100 µM throughout.

As for `CO[C@@H]1C[C@H]2C(C)(C)C(=O)C=C[C@]2(C)[C@H]2CC[C@@]3(C)[C@@H](c4ccoc4)OC(=O)[C@H]4O[C@]43[C@@]21C`, the IC50 in the test on MCF7 came to 38.9 µM; in the test with SK-BR-3, 13 µM.

Consider `CC(=O)O[C@@H]1C[C@H]2C(C)(C)/C(=N/OCc3ccccc3)C=C[C@]2(C)[C@H]2CC[C@@]3(C)[C@@H](c4ccoc4)OC(=O)[C@H]4O[C@]43[C@@]21C`, for which the 50% inhibitory concentration (IC50) in the test with MCF7 and in the test on SK-BR-3 was more than 100 µM throughout.

Take `CC(=O)O[C@@H]1C[C@H]2C(C)(C)C(O)C=C[C@]2(C)[C@H]2CC[C@@]3(C)C(c4ccoc4)OC(O)[C@H]4O[C@]43[C@@]21C` (single isomer, unassigned): the IC50 in the test with MCF7 was 47.7 µM; with SK-BR-3 it was 82.4 µM.

Consider `CC1(C)C(=O)C=C[C@]2(C)[C@H]3CC[C@@]4(C)[C@@H](c5ccoc5)OC(=O)[C@H]5O[C@]54[C@]3(C)C(=O)C[C@@H]12`, for which the IC50 with MCF7 turned out to be 10.9 µM; with SK-BR-3, 4.49 µM.

For the compound `CO/N=C1\C=C[C@]2(C)[C@H]3CC[C@@]4(C)[C@@H](c5ccoc5)OC(=O)[C@H]5O[C@]54[C@]3(C)[C@H](OC(C)=O)C[C@H]2C1(C)C`, the IC50 in the test with MCF7 and with SK-BR-3 was more than 100 µM each time.

`CC(=O)O[C@@H]1C[C@H]2C(C)(C)C(=O)C=C[C@]2(C)[C@H]2CC[C@@]3(C)[C@H](c4ccoc4)OC(=O)[C@H]4O[C@]43[C@@]21C` [GEDUNIN]: the concentration for half-maximal inhibition (IC50) with MCF7 is 8.84 µM; in the test on SK-BR-3 it was 3.22 µM.

Consider `CC1(C)C(=O)C=C[C@]2(C)[C@H]3CC[C@@]4(C)[C@@H](c5ccoc5)OC(=O)[C@H]5O[C@]54[C@]3(C)[C@H](OCc3ccccc3)C[C@@H]12`, for which the half-maximal inhibitory concentration (IC50) in the test with MCF7 and in the test with SK-BR-3 was more than 100 µM throughout.

As to `CC(=O)O[C@@H]1C[C@H]2C(C)(C)C(=O)C3OC(C)(C)OC3[C@]2(C)[C@H]2CC[C@@]3(C)C(c4ccoc4)OC(=O)[C@H]4O[C@]43[C@@]21C` (single isomer, unassigned), the IC50 in the test with MCF7 and with SK-BR-3 was more than 100 µM each time.

For `CCC(=O)O[C@@H]1C[C@H]2C(C)(C)C(=O)C=C[C@]2(C)[C@H]2CC[C@@]3(C)[C@@H](c4ccoc4)OC(=O)[C@H]4O[C@]43[C@@]21C`, the concentration for half-maximal inhibition (IC50) in the test on MCF7 and in the test on SK-BR-3 was more than 100 µM throughout.

As to `CC(=O)O[C@@H]1C[C@H]2C(C)(C)C(=O)C(O)C(O)[C@]2(C)[C@H]2CC[C@@]3(C)[C@@H](c4ccoc4)OC(=O)[C@H]4O[C@]43[C@@]21C` (some centres not stated), the concentration for half-maximal inhibition (IC50) in the test with MCF7 and with SK-BR-3 was more than 100 µM throughout.

With `CC1(C)C(=O)C=C[C@]2(C)[C@H]3CC[C@@]4(C)[C@H](c5ccoc5)OC(=O)[C@H]5O[C@]54[C@]3(C)[C@H](O)C[C@@H]12` [DEACETYLGEDUNIN], the IC50 in the test on MCF7 turned out to be 29 µM; with SK-BR-3 it was 21.1 µM.

Take `CCCO[C@@H]1C[C@H]2C(C)(C)C(=O)C=C[C@]2(C)[C@H]2CC[C@@]3(C)[C@@H](c4ccoc4)OC(=O)[C@H]4O[C@]43[C@@]21C`: the half-inhibitory concentration (IC50) in the test with MCF7 turned out to be 37.3 µM; in the test on SK-BR-3, 18.1 µM.
